Reference: ChEMBL document CHEMBL4145530, “Design, synthesis and pharmacological evaluation of N-benzyl-piperidinyl-aryl-acylhydrazone derivatives as donepezil hybrids: Discovery of novel multi-target anti-alzheimer prototype drug candidates” (Eur J Med Chem, 2018)
pIC50: −log10 of the molar value. The source made the active and inactive calls.

Experiments:
[1] = system: Mus musculus; assay: (§1) Toxicity in C57Bl/6 mouse model of amyloid beta (1 to 42) oligomer-induced neuroinflammation assessed as induction of neurodegeneration in CA1 region of ipsilateral hippocampus at 100 mg/kg, ip pretreated for 1.5 hrs followed by amyloid beta (1 to 42) oligomer addition and measured after 7 days by Fluoro-Jade C staining based fluorescence microscopic assay; format: organism-based; conditions: in vivo, 168 h
Method in brief: (§2)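 C57Bl/6 male mice were dosed i.p. at 100 mg/kg 1.5 h before stereotactic right intrahippocampal Aβ1-42 oligomer injection (400 pmol/0.5 µL), with PBS as control. After 7 days, hippocampal sections were stained with Fluoro-Jade C (0.0001%) after NaOH/ethanol and permanganate steps. Five CA1 images per hippocampus were imaged under fluorescence and pixel intensity quantified, n=10.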

[2] = target: Cholinesterase (Equus caballus, UniProt P81908); assay: (§3) Inhibition of […] preincubated for 10 mins followed by substrate addition by Ellman's method
[3] = target: Cholinesterase (Equus caballus) (UniProt P81908); assay: as §3
[4] = system: SH-SY5Y; assay: cells; format: ADME, cell-based; conditions: Homo sapiens, 24 h
[5] = system: HepG2; assay: cells; format: ADME, cell-based; conditions: Homo sapiens, HepG2, 6 h
[6] = system: THP-1; assay: Anti-inflammatory activity in human THP1 cells assessed as inhibition of LPS-induced IL-1beta production at 10 uM after 24 hrs by ELISA relative to control; format: functional; conditions: THP-1, 24 h
Method in brief: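 Human monocytic THP-1 cells (5×10^5 cells/mL) were given LPS 1 µg/mL with or without compound at 10 µM for 24 h. Cells were spun out at 500 × g and the medium kept at −80 °C. Secreted IL-1β and TNFα were measured with high-sensitivity ELISA. Three independent experiments.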

[7] = target: T1, Prostaglandin G/H synthase 1 (Ovis aries) (UniProt P05979); assay: Inhibition of ovine COX1 at 10 uM using arachidonic acid as substrate preincubated for 120 mins followed by substrate addition measured for 5 secs by chemiluminescence assay relative to control
T1 sequence (whole entry): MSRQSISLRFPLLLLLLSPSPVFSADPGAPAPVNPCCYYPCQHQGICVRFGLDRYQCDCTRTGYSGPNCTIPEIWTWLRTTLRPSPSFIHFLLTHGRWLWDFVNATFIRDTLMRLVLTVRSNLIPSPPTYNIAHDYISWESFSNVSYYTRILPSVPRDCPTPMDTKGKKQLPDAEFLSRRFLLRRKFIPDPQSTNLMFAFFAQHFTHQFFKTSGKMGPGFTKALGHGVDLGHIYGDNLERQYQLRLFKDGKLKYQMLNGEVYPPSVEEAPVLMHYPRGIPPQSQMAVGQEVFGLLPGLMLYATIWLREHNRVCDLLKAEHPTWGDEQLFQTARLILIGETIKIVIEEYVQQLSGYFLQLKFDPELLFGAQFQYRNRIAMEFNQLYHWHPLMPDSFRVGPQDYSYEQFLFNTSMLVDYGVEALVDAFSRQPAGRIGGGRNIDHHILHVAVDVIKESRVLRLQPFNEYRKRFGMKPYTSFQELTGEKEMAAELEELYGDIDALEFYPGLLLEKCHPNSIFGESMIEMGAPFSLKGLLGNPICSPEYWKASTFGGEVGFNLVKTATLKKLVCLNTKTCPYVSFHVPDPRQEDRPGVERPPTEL
Method in brief: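 COX-1 or COX-2 with heme was preincubated 120 min with compound (10 µM) in assay buffer. Arachidonic acid and a chemiluminescent substrate were then added at room temperature and peroxidative activity was read for 5 s; ibuprofen was the reference. Selectivity index was taken as the ratio of maximum COX-2 inhibition to COX-1 inhibition. Two independent experiments.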

[8] = system: Mus musculus; assay: Antinociceptive activity in carrageenan-induced Swiss mouse model of mechanical hyperalgesia assessed as mechanical hyperalgesic index pretreated orally for 1 hr followed by carrageenan challenge by Von Frey filament assay; format: functional
Method in brief: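 Swiss mice were placed in wire-screen acrylic boxes 60 min before testing. Vehicle, compound or indomethacin was given orally 1 h before intraplantar carrageenan. Mechanical threshold was found by the von Frey up-and-down method, with at least 6 trials at 10 s intervals, raising filament mass until paw withdrawal. Results are given as threshold in grams; n=8.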

[9] = Selectivity ratio of IC50 for equine serum BuChE to IC50 for electric eel AChE
Method in brief: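 Ellman kinetic assay with Electrophorus electricus AChE (acetylthiocholine) and equine serum BuChE (butyrylthiocholine iodide), […]. Enzyme was preincubated 10 min with DTNB and compound in 0.1 M sodium phosphate, pH 7.4 (final DMSO <0.2%), before substrate was added. A412 was read every 12 s for 5 min at rt to give maximum velocity. IC50 is the geometric mean of 2–3 curves, each 6 concentrations in triplicate. Selectivity is IC50 BuChE/IC50 AChE.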

[10] = system: Mus musculus; assay: as §1, with “Anti-inflammatory activity” for “Toxicity”, “inhibition” for “induction”; format: functional, organism-based; method in brief: as §2
[11] = system: SH-SY5Y; assay: Neuroprotection in human SH-SY5Y cells assessed as inhibition of amyloid beta (1 to 42) oligomer-induced early neurotoxic event by measuring decrease in MTT formazan exocytosis at 10 uM after 4 hrs by microscopic method; format: functional, cell-based
Method in brief: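 SH-SY5Y cells (3×10^4/well) were grown 24 h, then co-treated with compound and Aβ1-42 oligomers (10 µM) for 4 h at 37 °C. Medium was replaced by MTT in PBS for 2 h. Needle-like exocytosed formazan crystals on the cell surface were assessed by light microscopy. Three independent experiments.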

Sequence of Cholinesterase (Equus caballus) (P81908 whole entry): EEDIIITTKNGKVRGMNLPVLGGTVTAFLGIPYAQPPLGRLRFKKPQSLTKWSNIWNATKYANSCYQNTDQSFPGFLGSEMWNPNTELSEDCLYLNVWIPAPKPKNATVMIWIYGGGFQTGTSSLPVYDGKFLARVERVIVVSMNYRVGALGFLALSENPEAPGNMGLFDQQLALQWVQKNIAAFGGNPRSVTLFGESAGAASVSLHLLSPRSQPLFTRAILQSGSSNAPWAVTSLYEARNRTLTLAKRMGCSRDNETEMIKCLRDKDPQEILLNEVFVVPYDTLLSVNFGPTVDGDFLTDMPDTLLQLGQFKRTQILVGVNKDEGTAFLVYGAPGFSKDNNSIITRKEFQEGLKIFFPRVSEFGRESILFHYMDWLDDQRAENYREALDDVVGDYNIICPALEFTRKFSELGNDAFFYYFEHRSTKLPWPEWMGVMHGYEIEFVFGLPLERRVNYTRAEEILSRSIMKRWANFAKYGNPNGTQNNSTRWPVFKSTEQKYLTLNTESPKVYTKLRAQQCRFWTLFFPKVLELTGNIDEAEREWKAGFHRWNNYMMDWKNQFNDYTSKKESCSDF
Sequence of Cholinesterase (P81908 whole entry): as above

Compound | Activity [1] | pIC50 [2] | inhibition [3] | pIC50 [4] | pIC50 [5] | inhibition at 10 µM [6] [%] | inhibition [7] [%] | Activity_index [8] | Ratio IC50 [9] | inhibition [10] | inhibition [11]
O=C(N/N=C/c1ccc(F)cc1)c1ccc(CN2CCCC(O)C2)cc1 (stereo not given) | Toxic | 4.41 | Dose-dependent effect | < 4.10 | < 4.10 | 31 | 64 | 178.9 | 4.5 | inactive | 
O=C(N/N=C/c1ccc(Cl)cc1)c1ccc(CN2CCCC(O)C2)cc1 (stereo not given) |  | 4.32 | Dose-dependent effect | < 4.10 | < 4.10 | 29 | 51 | 168.3 | 1.9 | Active | Active
